# High-throughput results: PubChem, The Scripps Research Institute Molecular Screening Center
# In the library only some 2.4% were active in any assay of this set; here they are far more common.
# NPY Y1 blocker: NPY-Y1 (human) receptor antagonism. P25929. HEK293-CNG Y1 cells, membrane potential fluorescence; NPY at EC95, then isoproterenol. 200,000 compounds, 1% hits. AID 1040. inhibition, % at 3.6 µM;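 active means inhibition above the campaign mean inhibition of all tested compounds plus 3 SD, cut at about 20% in these data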;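 further: 0% = DMSO wells given NPY plus isoproterenol and 100% = isoproterenol alone without NPY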
#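 Assay system: HEK293 Y1/CNG channel cell line; Doses: single compound dose of 3.6 µM, 0.4% DMSO; Timing: dye 3 h, compound 60 min room temperature, stimulation 45 min; Technique: Membrane-potential fluorescent dye readout; Measure: % inhibition of NPY effect.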
# S1P4 antag: antagonists of human S1P4 receptor; S1P4-expressing cells, antagonist mode, reporter read-out; inhibition, % at 4.98 µM; 220,000 compounds, 0.26% hits; O95977; in the data active means inhibition above about 29%;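 further: 0% = wells stimulated with agonist and 100% = vehicle wells without agonist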
# NPY Y2 blocker: NPY-Y2 (human) receptor antagonism; AID 793; P49146; NPY-Y2 expressing cells, antagonist mode; 140,000 compounds, 0.99% hits; inhibition, % at 2.7 µM;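 further: 0% = vehicle with agonist challenge and 100% = reference antagonist with challenge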
# Target sequence (P49146 whole entry, looked up): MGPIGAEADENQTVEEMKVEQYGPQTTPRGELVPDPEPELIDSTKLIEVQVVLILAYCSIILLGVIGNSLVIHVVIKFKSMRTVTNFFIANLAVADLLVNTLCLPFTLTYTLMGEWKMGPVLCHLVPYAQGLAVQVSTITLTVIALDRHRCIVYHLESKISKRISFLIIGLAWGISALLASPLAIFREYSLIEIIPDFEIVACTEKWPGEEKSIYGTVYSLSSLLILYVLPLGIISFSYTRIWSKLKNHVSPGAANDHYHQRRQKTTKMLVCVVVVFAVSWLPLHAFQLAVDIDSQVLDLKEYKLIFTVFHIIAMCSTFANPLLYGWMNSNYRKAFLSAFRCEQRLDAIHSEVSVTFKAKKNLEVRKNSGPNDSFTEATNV
# NPY-Y1 PAM-ag: human NPY-Y1 potentiation or agonism, primary screen | NPY-Y1 expressing cells, potentiator/agonist activation | 220,000 compounds, 0.37% hits | activation, % at 3.6 µM | AID 1304 | P25929; in the data active means activation above about 33%, passing the limit was not always enough;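 further: cells stimulated with NPY at EC10 then isoproterenol at EC100; 0% = low agonist plus stimulus and 100% = saturating agonist plus stimulus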
# S1P4 agonist: activates the human S1P4 receptor; S1P4-expressing cell line, agonist reporter assay; O95977; activation, % at 4.98 µM; 220,000 compounds, 0.35% hits; AID 1509; in the data active means activation above about 11%;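 further: 0% = DMSO vehicle and 100% = reference agonist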
# NPY-Y2 PAM-ag: potentiates or activates human NPY-Y2 receptor. P49146. cells expressing NPY-Y2, potentiator/agonist read-out. activation, % at 3.6 µM. 220,000 compounds, 0.45% hits. AID 1359; in the data active means activation above about 27%;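 further: cells stimulated with NPY near EC25 plus isoproterenol at EC100; 0% = vehicle plus submaximal agonist and 100% = vehicle plus saturating agonist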
# NPY-Y1 ant conf: confirmation of human neuropeptide Y receptor Y1 antagonists; shares compounds with NPY Y1 blocker; HEK293-CNG NPY-Y1, membrane potential fluorescence, cAMP; NPY challenge against isoproterenol-raised cAMP; inhibition, % at 3.6 µM; 1,200 compounds, 21% hits; AID 1254; in the data active means inhibition above about 20%;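 further: 0% = vehicle with agonist plus stimulus and 100% = stimulus alone without agonist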
# NPY2 antag ctr: counter-screen for NPY-Y1 antagonists: human NPY-Y2 antagonism | shares compounds with NPY Y1 blocker | HEK293 NPY-Y2 CNG membrane potential fluorescence; cells given NPY, then isoproterenol | inhibition, % at 3.6 µM | 1,200 compounds, 28% hits | AID 1255;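 further: 0% = DMSO with agonist challenge and 100% = reference antagonist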
# * = called active by the depositor; nt = no result shown. Unless noted, no stated cut-off is given here; in the data, active means inhibition above about 17%; inactive means the rest.
SMILES,NPY Y1 blocker,S1P4 antag,NPY Y2 blocker,NPY-Y1 PAM-ag,S1P4 agonist,NPY-Y2 PAM-ag,NPY-Y1 ant conf,NPY2 antag ctr
COc1ccc(/C=N/NC(=O)c2ccccc2OCc2ccccc2)c(OC)c1,25*,-6,nt,-41,0,-64,7,15
CCOc1cc(-c2noc(N)c2C(=O)OC)cc(OCC)c1OCC,22*,7,7,-30,-1,-7,6,4
Cc1ccc(NC(=O)NCc2ccc3c(c2)OCO3)cc1C,0,-6,nt,-18,0,-17,nt,nt
Cc1ccc(C(C(=O)NC2CCCCC2)N(C(=O)Cc2c[nH]c3ccccc23)c2ccccc2C)o1 (centres undefined),3,-2,1,-13,0,-3,nt,nt
CC(=O)Nc1ccc(NS(=O)(=O)c2cc(Cl)ccc2Cl)cc1,nt,-6,nt,-10,-2,-12,nt,nt
O=C(O)/C=C/c1ccccc1Oc1ccc(Cl)cc1Cl,4,-3,nt,-20,2,2,nt,nt
C=CCc1cccc2cc(C(=O)O)c(=O)oc12,2,-2,2,-13,5,9,nt,nt
CCCCNC(=O)c1onc(CSc2cccc(OCC)c2)c1C(=O)O,22*,-22,16,-46,0,-30,15,14
CCN(CC)S(=O)(=O)c1ccc(Oc2ccc(S(=O)(=O)N(CC)CC)cc2)cc1,32*,-8,4,-20,-1,-3,21*,13
Cc1ccc(-c2csc3nc4c5ccccc5c(NCCCN(C)C)nn4c(=O)c23)cc1,24*,-30,nt,-89,9,-40,24*,26*
CCc1cc(-c2[nH]ncc2-c2ccc3c(c2)OCO3)c(O)cc1O,20*,-5,1,16,0,10,21*,0
CCC(CC)=NNC(=O)c1ccccc1OCc1ccc(F)cc1,21*,-8,6,-66,1,-35,4,7
CCc1ccc(-c2nc(CN3CCC(C(=O)NCCc4ccc(OC)c(OC)c4)CC3)c(C)o2)cc1,28*,19,13,-56,-3,-25,4,16
O=[N+]([O-])c1cccnc1NCCc1ccccc1,0,-8,nt,-9,1,-5,nt,nt
C#CCn1c(S(=O)(=O)Cc2ccc(OC)cc2)nc(-c2ccccc2)c1-c1ccccc1,20*,-36,12,-4,1,-27,8,4
CC(C)CC(COCc1cccc(Cl)c1)N1CCN(C(=O)c2ccc(C(F)(F)F)cc2)CCC1=O (centres undefined),27*,10,13,-9,3,-3,14,7
c1ccc(-c2ccccc2OCCCN2CCCCCC2)cc1,26*,4,nt,-15,2,-10,11,13
Nc1ccc(S(=O)(=O)N2CCCC2)cc1Cl,nt,-23,nt,-4,-1,5,nt,nt
COc1ccc(CNC(=O)COC(=O)c2ccc(F)c(S(=O)(=O)N3CCCCC3)c2)cc1OC,nt,-3,nt,-16,1,-8,nt,nt
CCOC(=O)c1c(CSc2ccc(C)cc2)n(C)c2cc(Br)c(O)c(CN(C)C)c12,75*,-1,nt,-78,1,-100,60*,72*
O=Cc1cn(-c2ccccc2)nc1-c1cc2cc(O)ccc2oc1=O,22*,-11,11,-54,4,-22,19,14
O=C(COc1ccc(Oc2ccccc2)cc1)NCc1cn2ccccc2n1,11,-3,nt,-12,1,-8,nt,nt
CCc1nnc(NC(=O)c2ccc(S(=O)(=O)N3CCCCCC3)cc2)s1,61*,-22,0,8,1,3,-4,0
O=S(=O)(NC1CCCCC1Oc1ccccc1)c1ccccc1 (centres undefined),-3,0,1,-12,-1,4,nt,nt
CN(C)CCCOc1ccc(C(C)(C)c2ccccc2)cc1,23*,-8,13,-49,1,-34,14,23*
